# Assay results published in ChEMBL document CHEMBL1154944, “Azole-based inhibitors of AKT/PKB for the treatment of cancer” (Bioorg Med Chem Lett, 2010).
# Biological target: Cyclin-dependent kinase 1 (Homo sapiens, UniProt P06493)
# Assay: Inhibition of CDK1
# Conditions: not given
# Sequence of Cyclin-dependent kinase 1 (P06493 whole entry): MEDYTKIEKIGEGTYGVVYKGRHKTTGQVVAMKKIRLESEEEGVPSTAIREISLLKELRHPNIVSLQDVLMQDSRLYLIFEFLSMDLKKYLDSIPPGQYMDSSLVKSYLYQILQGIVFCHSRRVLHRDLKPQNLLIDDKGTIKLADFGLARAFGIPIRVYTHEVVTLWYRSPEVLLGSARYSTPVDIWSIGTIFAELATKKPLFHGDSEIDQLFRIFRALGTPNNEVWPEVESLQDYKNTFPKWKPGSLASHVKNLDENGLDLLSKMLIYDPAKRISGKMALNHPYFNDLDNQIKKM
row,Structure (SMILES),IC50 [nM]
1,N[C@H](CNc1ncc(-c2ccc3c(c2)CC(=O)N3)s1)Cc1ccc(C(F)(F)F)cc1,250

# Test system: not listed separately
# Assay: Half life in Sprague-Dawley rat at 2 mg/kg, iv
# Assay type: ADME, organism-based
# Design: dose 2 mg/kg, route intravenous
# Conditions: in vivo
# In short: (§1)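 Male Sprague Dawley rats (n = 3) given 2 mg/kg intravenously in DMSO.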
row,Structure (SMILES),half-life [h]
1,N[C@H](CNc1ncc(-c2ccc3c(c2)CC(=O)N3)s1)Cc1ccc(C(F)(F)F)cc1,4.3
2,N[C@H](CNc1ncc(-c2ccc3cnccc3c2)s1)Cc1ccc(C(F)(F)F)cc1,2.9
3,N[C@H](CNc1ncc(-c2ccc3[nH]c(=O)oc3c2)s1)Cc1ccc(C(F)(F)F)cc1,3.8

# Test system: not listed separately
# Assay: Inhibition of PKA
# Conditions: not given
row,Structure (SMILES),IC50 [nM]
1,N[C@H](CNc1ncc(-c2ccc3nnccc3c2)s1)Cc1ccc(C(F)(F)F)cc1,489
2,N[C@H](CNc1ncc(-c2ccc3[nH]ncc3c2)s1)Cc1ccc(Cl)cc1,39.9
3,N[C@H](CNc1cc(-c2ccc3cnccc3c2)no1)Cc1ccc(C(F)(F)F)cc1,40
4,Nc1cc2cc(-c3cnc(NC[C@@H](N)Cc4ccc(C(F)(F)F)cc4)s3)ccc2cn1,8.6
5,N[C@H](CNc1ncc(-c2ccc3cnccc3c2)s1)Cc1ccc(C(F)(F)F)cc1,5.9
6,N[C@H](CNc1ncc(-c2ccc3cn[nH]c3c2)s1)Cc1ccc(C(F)(F)F)cc1,334
7,N[C@H](CNc1ncc(-c2ccc3[nH]c(=O)oc3c2)s1)Cc1ccc(C(F)(F)F)cc1,326
8,N[C@H](CCc1cc(-c2ccc3cnccc3c2)no1)Cc1ccc(C(F)(F)F)cc1,50
9,N[C@H](CNc1nnc(-c2ccc3cnccc3c2)s1)Cc1ccc(C(F)(F)F)cc1,7.6
10,Cn1ncc2ccc(-c3cnc(NC[C@@H](N)Cc4ccc(C(F)(F)F)cc4)s3)cc21,230

# Test system: U-87 MG
# Assay: Inhibition of tumor growth in human U87MG cells xenografted in CD1 nude mouse assessed as tumor volume po QD for 18 days relative to control
# Assay type: functional, organism-based
# Conditions: U-87MG ATCC
# In short: (§2)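 10-week-old female CD1 nude mice injected sc in the flank with 5 × 10⁶ U-87 MG cells in DMEM. On day 10, randomized (n = 10) at ~200 mm³, then dosed po once daily for 18 d with supplemented diet. Tumors and body weight recorded twice weekly. Volume = length × width × height, analyzed by RMANOVA versus vehicle.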
row,Structure (SMILES),inhibition
1,N[C@H](CNc1ncc(-c2ccc3c(c2)CC(=O)N3)s1)Cc1ccc(C(F)(F)F)cc1,Dose-dependent effect

# Biological target: T1, RAC-alpha serine/threonine-protein kinase (Homo sapiens, UniProt P31749)
# T1 sequence (P31749 whole entry): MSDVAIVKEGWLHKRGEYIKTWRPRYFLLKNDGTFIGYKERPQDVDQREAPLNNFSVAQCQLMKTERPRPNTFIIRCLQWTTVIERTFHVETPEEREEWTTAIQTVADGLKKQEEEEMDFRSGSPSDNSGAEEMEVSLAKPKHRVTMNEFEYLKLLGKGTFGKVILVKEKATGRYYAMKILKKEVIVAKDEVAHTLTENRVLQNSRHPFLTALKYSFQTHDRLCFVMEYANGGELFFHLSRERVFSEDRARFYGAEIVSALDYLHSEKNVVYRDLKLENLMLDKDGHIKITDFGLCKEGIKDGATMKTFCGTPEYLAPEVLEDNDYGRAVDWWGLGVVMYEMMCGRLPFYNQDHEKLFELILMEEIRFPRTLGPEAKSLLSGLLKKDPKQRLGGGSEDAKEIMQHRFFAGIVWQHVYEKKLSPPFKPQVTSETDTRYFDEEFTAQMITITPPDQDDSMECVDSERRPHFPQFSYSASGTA
# Assay: Inhibition of AKT1 after 10 mins by [gamma33]ATP assay
# Conditions: not given
row,Structure (SMILES),IC50 [nM]
1,N[C@H](CNc1ncc(-c2ccc3nnccc3c2)s1)Cc1ccc(C(F)(F)F)cc1,141
2,N[C@H](CNc1ncc(-c2ccc3c(c2)CC(=O)N3)s1)Cc1ccc(C(F)(F)F)cc1,18.3
3,N[C@H](CNc1ncc(-c2ccc3[nH]ncc3c2)s1)Cc1ccc(Cl)cc1,8.5
4,N[C@H](CNc1cc(-c2ccc3cnccc3c2)no1)Cc1ccc(C(F)(F)F)cc1,17
5,Nc1cc2cc(-c3cnc(NC[C@@H](N)Cc4ccc(C(F)(F)F)cc4)s3)ccc2cn1,11.6
6,N[C@H](CNc1ncc(-c2ccc3cnccc3c2)s1)Cc1ccc(C(F)(F)F)cc1,4.9
7,N[C@H](CNc1ncc(-c2ccc3cn[nH]c3c2)s1)Cc1ccc(C(F)(F)F)cc1,613
8,N[C@H](CNc1ncc(-c2ccc3[nH]c(=O)oc3c2)s1)Cc1ccc(C(F)(F)F)cc1,8
9,N[C@H](CCc1cc(-c2ccc3cnccc3c2)no1)Cc1ccc(C(F)(F)F)cc1,40
10,N[C@H](CNc1nnc(-c2ccc3cnccc3c2)s1)Cc1ccc(C(F)(F)F)cc1,3.2
11,Cn1ncc2ccc(-c3cnc(NC[C@@H](N)Cc4ccc(C(F)(F)F)cc4)s3)cc21,895

# Test system: not listed separately
# Assay: Clearance in Sprague-Dawley rat at 2 mg/kg, iv
# Assay type: ADME, organism-based
# Design: dose 2 mg/kg, route intravenous
# Conditions: in vivo
# In short: as §1
row,Structure (SMILES),clearance [mL/min/kg]
1,N[C@H](CNc1ncc(-c2ccc3cnccc3c2)s1)Cc1ccc(C(F)(F)F)cc1,45
2,N[C@H](CNc1ncc(-c2ccc3[nH]c(=O)oc3c2)s1)Cc1ccc(C(F)(F)F)cc1,26.7

# Biological target: Mast/stem cell growth factor receptor Kit (Homo sapiens, UniProt P10721)
# Sequence (P10721 whole entry): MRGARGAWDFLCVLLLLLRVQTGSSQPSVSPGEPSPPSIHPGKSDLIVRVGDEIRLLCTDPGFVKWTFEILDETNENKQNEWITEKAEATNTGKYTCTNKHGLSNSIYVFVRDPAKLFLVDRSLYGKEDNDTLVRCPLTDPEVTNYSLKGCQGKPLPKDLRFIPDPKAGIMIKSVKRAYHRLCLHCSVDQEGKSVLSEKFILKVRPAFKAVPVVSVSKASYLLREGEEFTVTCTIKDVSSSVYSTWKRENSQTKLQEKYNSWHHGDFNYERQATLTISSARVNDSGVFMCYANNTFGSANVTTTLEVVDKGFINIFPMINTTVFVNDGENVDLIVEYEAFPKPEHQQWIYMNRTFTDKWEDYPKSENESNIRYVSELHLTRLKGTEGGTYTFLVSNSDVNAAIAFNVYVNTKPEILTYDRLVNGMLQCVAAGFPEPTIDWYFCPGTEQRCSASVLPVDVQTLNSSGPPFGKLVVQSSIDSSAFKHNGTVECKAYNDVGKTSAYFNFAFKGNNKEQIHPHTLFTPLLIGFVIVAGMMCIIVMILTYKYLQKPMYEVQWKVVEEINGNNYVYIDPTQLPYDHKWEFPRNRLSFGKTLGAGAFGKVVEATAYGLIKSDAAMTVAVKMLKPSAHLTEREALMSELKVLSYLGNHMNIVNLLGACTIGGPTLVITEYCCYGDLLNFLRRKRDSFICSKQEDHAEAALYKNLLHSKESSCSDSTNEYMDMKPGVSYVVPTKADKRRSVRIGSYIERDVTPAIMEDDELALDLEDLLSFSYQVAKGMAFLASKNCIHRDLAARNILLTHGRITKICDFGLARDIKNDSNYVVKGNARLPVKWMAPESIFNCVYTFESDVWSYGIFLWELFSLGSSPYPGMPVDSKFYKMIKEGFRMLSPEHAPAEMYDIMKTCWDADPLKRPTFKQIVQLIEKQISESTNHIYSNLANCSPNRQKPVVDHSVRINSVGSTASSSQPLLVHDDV
# Assay: Inhibition of cKIT
# Conditions: not given
row,Structure (SMILES),IC50 [nM]
1,N[C@H](CNc1ncc(-c2ccc3c(c2)CC(=O)N3)s1)Cc1ccc(C(F)(F)F)cc1,110

# Test system: not listed separately
# Assay: Plasma concentration in mouse at 30 mg/kg, po after 6 hrs
# Assay type: ADME, organism-based
# Design: dose 30 mg/kg, route oral
# Conditions: not given
row,Structure (SMILES),concentration at 6 h [µM]
1,N[C@H](CNc1ncc(-c2ccc3c(c2)CC(=O)N3)s1)Cc1ccc(C(F)(F)F)cc1,3.5
2,N[C@H](CNc1ncc(-c2ccc3cnccc3c2)s1)Cc1ccc(C(F)(F)F)cc1,1.5

# Biological target: T1, RAC-alpha serine/threonine-protein kinase
# Assay: Inhibition of human AKT1 in human U87MG cells assessed as PRAS40 phosphorylation after 1 hr by ELISA
# Assay type: cell-based, U-87MG ATCC
# Conditions: not given
# In short: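 U-87 MG cells in 5% FBS incubated with inhibitor in threefold serial dilutions for 1 h at 37 °C, then lysed. Phospho-PRAS40 (Thr246) quantified by ELISA and normalized to total PRAS40. Mean ± SD where three or more measurements.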
row,Structure (SMILES),IC50 [nM]
1,N[C@H](CNc1ncc(-c2ccc3c(c2)CC(=O)N3)s1)Cc1ccc(C(F)(F)F)cc1,300
2,N[C@H](CNc1ncc(-c2ccc3[nH]ncc3c2)s1)Cc1ccc(Cl)cc1,730
3,Nc1cc2cc(-c3cnc(NC[C@@H](N)Cc4ccc(C(F)(F)F)cc4)s3)ccc2cn1,890
4,N[C@H](CNc1ncc(-c2ccc3cnccc3c2)s1)Cc1ccc(C(F)(F)F)cc1,430
5,N[C@H](CNc1ncc(-c2ccc3[nH]c(=O)oc3c2)s1)Cc1ccc(C(F)(F)F)cc1,500
6,N[C@H](CCc1cc(-c2ccc3cnccc3c2)no1)Cc1ccc(C(F)(F)F)cc1,3800

# Biological target: Cyclin-dependent kinase 2 (Homo sapiens, UniProt P24941)
# Assay: Inhibition of CDK2
# Conditions: not given
row,Structure (SMILES),IC50 [nM]
1,N[C@H](CNc1ncc(-c2ccc3nnccc3c2)s1)Cc1ccc(C(F)(F)F)cc1,> 2000
2,N[C@H](CNc1ncc(-c2ccc3c(c2)CC(=O)N3)s1)Cc1ccc(C(F)(F)F)cc1,185
3,N[C@H](CNc1cc(-c2ccc3cnccc3c2)no1)Cc1ccc(C(F)(F)F)cc1,93
4,Nc1cc2cc(-c3cnc(NC[C@@H](N)Cc4ccc(C(F)(F)F)cc4)s3)ccc2cn1,15.4
5,N[C@H](CNc1ncc(-c2ccc3cnccc3c2)s1)Cc1ccc(C(F)(F)F)cc1,12.4
6,N[C@H](CNc1ncc(-c2ccc3cn[nH]c3c2)s1)Cc1ccc(C(F)(F)F)cc1,> 1000
7,N[C@H](CNc1ncc(-c2ccc3[nH]c(=O)oc3c2)s1)Cc1ccc(C(F)(F)F)cc1,138
8,N[C@H](CCc1cc(-c2ccc3cnccc3c2)no1)Cc1ccc(C(F)(F)F)cc1,117

# Test system: Mus musculus
# Assay: Toxicity in human U87MG cells xenografted CD1 nude mouse assessed as loss in body weight po QD for 18 days relative to control
# Assay type: organism-based, U-87MG ATCC
# Conditions: in vivo, 432 h
# In short: as §2
row,Structure (SMILES),Activity [%]
1,N[C@H](CNc1ncc(-c2ccc3c(c2)CC(=O)N3)s1)Cc1ccc(C(F)(F)F)cc1,2

# Test system: not listed separately
# Assay: Antitumor activity against human U87MG cells xenografted in CD1 nude mouse assessed as inhibition of tumor growth at 30 mg/kg, po QD for 18 days relative to control
# Assay type: functional, U-87MG ATCC
# Conditions: U-87 MG, 432 h, read-out: GI
# In short: as §2
row,Structure (SMILES),inhibition in vivo at 30 mg/kg [%]
1,N[C@H](CNc1ncc(-c2ccc3c(c2)CC(=O)N3)s1)Cc1ccc(C(F)(F)F)cc1,93

# Test system: not listed separately
# Assay: Cmax in Sprague-Dawley rat at 5 mg/kg, po
# Assay type: ADME, organism-based
# Design: dose 5 mg/kg, route oral
# Conditions: in vivo
# In short: (§3)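 Male Sprague Dawley rats (n = 3) given 5 mg/kg orally in 2% HPMC, 1% Tween 80, pH 2.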
row,Structure (SMILES),Cmax [ng/mL]
1,N[C@H](CNc1ncc(-c2ccc3c(c2)CC(=O)N3)s1)Cc1ccc(C(F)(F)F)cc1,417
2,N[C@H](CNc1ncc(-c2ccc3cnccc3c2)s1)Cc1ccc(C(F)(F)F)cc1,66
3,N[C@H](CNc1ncc(-c2ccc3[nH]c(=O)oc3c2)s1)Cc1ccc(C(F)(F)F)cc1,68

# Test system: Mus musculus
# Assay: Inhibition of HGF-stimulated AKT signaling pathway in mouse liver assessed as phosphorylated PRAS40 level at 30 mg/kg, po dosed 6 hrs prior to HGF challenge and measured after 5 mins by ELISA
# Assay type: functional
# Conditions: not given
# In short: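 Mice (n = 3, female) dosed 30 mg/kg po in 0.1% PBS/BSA. At 6 h, HGF given by tail-vein injection. Livers harvested 5 min later, and phospho- and total PRAS40 measured by ELISA; inhibition taken from pPRAS40/total ratio. Factorial ANOVA with Dunnett's post hoc test.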
row,Structure (SMILES),inhibition in vivo at 30 mg/kg [%]
1,N[C@H](CNc1ncc(-c2ccc3c(c2)CC(=O)N3)s1)Cc1ccc(C(F)(F)F)cc1,43
2,N[C@H](CNc1ncc(-c2ccc3cnccc3c2)s1)Cc1ccc(C(F)(F)F)cc1,4

# Test system: not listed separately
# Assay: Volume of distribution at steady state in Sprague-Dawley rat at 2 mg/kg, iv
# Assay type: ADME, organism-based
# Design: dose 2 mg/kg, route intravenous
# Conditions: in vivo, read-out: Vdss
# In short: as §1
row,Structure (SMILES),Vd [L/kg]
1,N[C@H](CNc1ncc(-c2ccc3c(c2)CC(=O)N3)s1)Cc1ccc(C(F)(F)F)cc1,6.8
2,N[C@H](CNc1ncc(-c2ccc3cnccc3c2)s1)Cc1ccc(C(F)(F)F)cc1,7.1
3,N[C@H](CNc1ncc(-c2ccc3[nH]c(=O)oc3c2)s1)Cc1ccc(C(F)(F)F)cc1,6.7

# Test system: not listed separately
# Assay: Oral bioavailability in Sprague-Dawley rat at 5 mg/kg
# Assay type: ADME, organism-based
# Conditions: in vivo
# In short: as §3
row,Structure (SMILES),bioavailability [%]
1,N[C@H](CNc1ncc(-c2ccc3c(c2)CC(=O)N3)s1)Cc1ccc(C(F)(F)F)cc1,64
2,N[C@H](CNc1ncc(-c2ccc3cnccc3c2)s1)Cc1ccc(C(F)(F)F)cc1,20
3,N[C@H](CNc1ncc(-c2ccc3[nH]c(=O)oc3c2)s1)Cc1ccc(C(F)(F)F)cc1,11

# Test system: not listed separately
# Assay: Cytotoxicity against human U87MG cells after 3 days by alamar blue assay
# Assay type: functional, cell-based, U-87MG ATCC
# Conditions: U-87 MG, 72 h
# In short: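 U-87 MG cells seeded at 6000 cells/well in 5% FBS and treated with threefold serial dilutions for three days. Viability read by alamarBlue staining.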
row,Structure (SMILES),IC50 [nM]
1,N[C@H](CNc1ncc(-c2ccc3c(c2)CC(=O)N3)s1)Cc1ccc(C(F)(F)F)cc1,630

# Test system: not listed separately
# Assay: Plasma concentration in human U87MG cells xenografted CD1 nude mouse at 30 mg/kg, po QD for 18 days measured after 3 hrs post last dose
# Assay type: ADME, organism-based, U-87MG ATCC
# Design: dose 30 mg/kg, route oral
# Conditions: not given
# In short: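 Female CD1 nude mice bearing U-87 MG tumors (n = 10) dosed 30 mg/kg po daily for 18 d. Plasma sampled 3 h after the last dose.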
row,Structure (SMILES),concentration at 3 h [µM]
1,N[C@H](CNc1ncc(-c2ccc3c(c2)CC(=O)N3)s1)Cc1ccc(C(F)(F)F)cc1,6.2

# Test system: not listed separately
# Assay: AUC (0 to 24 hrs) in Sprague-Dawley rat at 5 mg/kg, po
# Assay type: ADME, organism-based
# Design: time < 24 hr, dose 5 mg/kg, route oral
# Conditions: plasma
# In short: as §3
row,Structure (SMILES),AUC(0-t) at 24 h [ng·h/mL]
1,N[C@H](CNc1ncc(-c2ccc3c(c2)CC(=O)N3)s1)Cc1ccc(C(F)(F)F)cc1,2600
2,N[C@H](CNc1ncc(-c2ccc3cnccc3c2)s1)Cc1ccc(C(F)(F)F)cc1,387
3,N[C@H](CNc1ncc(-c2ccc3[nH]c(=O)oc3c2)s1)Cc1ccc(C(F)(F)F)cc1,348

# Test system: U-87MG ATCC
# Assay: Selectivity ratio of IC50 for AKT1 in human U87MG cells to IC50 for AKT1
# Assay type: cell-based
# Conditions: not given
row,Structure (SMILES),Ratio IC50
1,N[C@H](CNc1ncc(-c2ccc3[nH]ncc3c2)s1)Cc1ccc(Cl)cc1,86
2,Nc1cc2cc(-c3cnc(NC[C@@H](N)Cc4ccc(C(F)(F)F)cc4)s3)ccc2cn1,77
3,N[C@H](CNc1ncc(-c2ccc3cnccc3c2)s1)Cc1ccc(C(F)(F)F)cc1,88
4,N[C@H](CCc1cc(-c2ccc3cnccc3c2)no1)Cc1ccc(C(F)(F)F)cc1,95

# Biological target: Vascular endothelial growth factor receptor 2 (Homo sapiens, UniProt P35968)
# Sequence (P35968 whole entry): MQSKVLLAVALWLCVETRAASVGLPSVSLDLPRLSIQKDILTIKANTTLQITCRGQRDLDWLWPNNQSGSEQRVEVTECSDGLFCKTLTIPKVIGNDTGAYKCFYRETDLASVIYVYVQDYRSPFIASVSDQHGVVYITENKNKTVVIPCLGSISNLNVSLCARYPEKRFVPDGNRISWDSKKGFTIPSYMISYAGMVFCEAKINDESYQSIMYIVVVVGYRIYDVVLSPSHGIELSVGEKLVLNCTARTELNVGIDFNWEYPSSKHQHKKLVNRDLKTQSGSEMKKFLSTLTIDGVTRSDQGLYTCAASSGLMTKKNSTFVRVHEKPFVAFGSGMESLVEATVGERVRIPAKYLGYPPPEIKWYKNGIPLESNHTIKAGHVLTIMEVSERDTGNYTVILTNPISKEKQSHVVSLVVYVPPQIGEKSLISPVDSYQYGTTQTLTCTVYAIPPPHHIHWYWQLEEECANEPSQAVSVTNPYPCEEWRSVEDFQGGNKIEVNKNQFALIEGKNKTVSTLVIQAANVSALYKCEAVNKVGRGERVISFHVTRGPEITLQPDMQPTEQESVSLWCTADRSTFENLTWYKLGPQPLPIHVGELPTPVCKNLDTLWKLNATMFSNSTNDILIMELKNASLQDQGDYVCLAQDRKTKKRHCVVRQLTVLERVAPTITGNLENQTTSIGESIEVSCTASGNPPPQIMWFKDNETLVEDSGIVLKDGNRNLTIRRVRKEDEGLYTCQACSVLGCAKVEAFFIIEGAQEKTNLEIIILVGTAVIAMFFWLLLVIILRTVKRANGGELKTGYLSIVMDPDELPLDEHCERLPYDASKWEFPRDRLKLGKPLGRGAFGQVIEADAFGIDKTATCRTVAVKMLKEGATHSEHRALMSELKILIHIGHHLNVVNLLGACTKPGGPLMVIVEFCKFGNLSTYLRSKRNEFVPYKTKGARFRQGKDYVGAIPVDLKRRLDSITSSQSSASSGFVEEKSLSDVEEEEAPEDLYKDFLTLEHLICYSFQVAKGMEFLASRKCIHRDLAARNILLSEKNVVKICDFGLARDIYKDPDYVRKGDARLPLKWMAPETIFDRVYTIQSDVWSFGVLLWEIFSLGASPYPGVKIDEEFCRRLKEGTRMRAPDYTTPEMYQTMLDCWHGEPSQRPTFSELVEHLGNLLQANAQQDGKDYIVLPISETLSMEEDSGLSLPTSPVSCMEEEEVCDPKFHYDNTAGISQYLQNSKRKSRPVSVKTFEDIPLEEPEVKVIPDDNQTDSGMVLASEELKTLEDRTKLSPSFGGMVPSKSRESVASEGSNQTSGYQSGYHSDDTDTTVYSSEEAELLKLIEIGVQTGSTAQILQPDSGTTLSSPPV
# Assay: Inhibition of KDR
# Conditions: not given
row,Structure (SMILES),IC50 [nM]
1,N[C@H](CNc1ncc(-c2ccc3c(c2)CC(=O)N3)s1)Cc1ccc(C(F)(F)F)cc1,300
